Results: ChEMBL document CHEMBL1137395, “Synthesis and antiviral activity of 5-substituted cytidine analogues: identification of a potent inhibitor of viral RNA-dependent RNA polymerases” (J Med Chem, 2006)
The source made the active and inactive calls. The rule behind the calls is not given here.

Tests used:
HeLa = test: Viability of human HeLa S3 cells; assay type: functional; set-up: concentration or dose not given beside the values
Summary of the method: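 HeLa S3 cells exposed to compound for 7 h, then allowed to recover without compound for 24 h; viability recorded at four concentrations.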

Enterovirus C = test: Antiviral activity against poliovirus in HeLa S3 cells assessed as reduction in viral titer; assay type: functional, organism-based
Summary of the method: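 HeLa S3 cells pretreated with compound 1 h, then infected with 10⁶ PFU poliovirus (high MOI); after 15 min adsorption, fresh medium containing compound added and infection run a further 6 h. Cell-associated virus titered by plaque assay.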

Coxsackievirus B3 = test: Antiviral activity against coxsackievirus B3 in HeLa S3 cells assessed as reduction in viral titer; assay type: functional, organism-based
Summary of the method: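 HeLa S3 cells were pretreated with compound for 1 h, then infected with 10⁶ PFU CVB3 (high MOI). After 15 min of virus association, fresh medium containing compound was added and infection continued for 6 h. Cell-associated virus was titered by plaque assay. Cytotoxicity was checked separately after 7 h of treatment plus 24 h of recovery without compound.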

Genome polyprotein = Genome polyprotein (Human poliovirus 1 Mahoney, UniProt P03300); test: Binding affinity to poliovirus RNA dependent RNA polymerase; set-up: species or system Enterovirus C
Summary of the method: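 Purified poliovirus RdRP complexed with ³²P end-labeled symmetrical 10-mer RNA primer-template (S/S–G); nucleotide incorporation opposite G followed, products separated by denaturing PAGE; Kd and kpol derived from incorporation kinetics.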

Human alphaherpesvirus 1 = test: Antiviral activity against herpes simplex virus 1; assay type: functional, organism-based
Human alphaherpesvirus 2 = test: Antiviral activity against herpes simplex virus 2; assay type: functional, organism-based
[1] = test system: Human immunodeficiency virus 1; test: Antiviral activity against HIV1; assay type: functional, organism-based

Sequence of Genome polyprotein (P03300 1749-2209 limits assumed): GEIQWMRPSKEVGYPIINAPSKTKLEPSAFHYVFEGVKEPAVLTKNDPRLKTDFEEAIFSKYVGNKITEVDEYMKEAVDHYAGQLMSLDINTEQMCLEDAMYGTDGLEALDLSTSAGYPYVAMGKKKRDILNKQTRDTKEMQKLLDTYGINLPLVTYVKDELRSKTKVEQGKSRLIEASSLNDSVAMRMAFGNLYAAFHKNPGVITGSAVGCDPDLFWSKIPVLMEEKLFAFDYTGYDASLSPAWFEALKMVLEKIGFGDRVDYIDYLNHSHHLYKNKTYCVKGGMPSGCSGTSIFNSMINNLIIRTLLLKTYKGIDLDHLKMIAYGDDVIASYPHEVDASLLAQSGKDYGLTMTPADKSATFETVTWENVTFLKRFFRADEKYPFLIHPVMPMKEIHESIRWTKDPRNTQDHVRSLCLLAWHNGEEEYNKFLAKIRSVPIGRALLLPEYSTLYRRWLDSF

Row | SMILES | Activity (HeLa) [%] | Activity (Enterovirus C) | Activity (Coxsackievirus B3) | further results
1 | Nc1cn([C@@H]2O[C@H](CO)[C@@H](O)[C@H]2O)c(=O)nc1N | 62 | Active | Active | 
2 | Nc1nc(=O)n([C@@H]2O[C@H](CO)[C@@H](O)[C@H]2O)cc1Br | 63 |  |  | 
3 | Nc1nc(=O)n([C@@H]2O[C@H](CO)[C@@H](O)[C@H]2O)cc1O | 36 |  |  | 
4 | Nc1nc(=O)n([C@H]2C[C@H](O)[C@@H](CO)O2)cc1O | 82 | inactive | inactive | 
5 | Nc1nc(=O)n([C@@H]2O[C@H](CO[P@@](=O)(O)O[P@](=O)(O)OP(=O)(O)O)[C@@H](O)[C@H]2O)cc1[N+](=O)[O-] |  |  |  | Kd (Genome polyprotein): 1080 nM
6 | NC(=O)c1ncn([C@@H]2O[C@H](CO)[C@@H](O)[C@H]2O)n1 [RIBAVIRIN] | 70 | Dose-dependent effect | Dose-dependent effect | 
7 | Nc1nc(=O)n([C@H]2C[C@H](O)[C@@H](CO)O2)cc1Br | 93 | inactive | inactive | 
8 | Nc1nc(=O)n([C@H]2C[C@H](O)[C@@H](CO)O2)cc1[N+](=O)[O-] |  |  |  | Activity (Human alphaherpesvirus 1): Active; Activity (Human alphaherpesvirus 2): Active; Activity [1]: Active
9 | Nc1nc(=O)n([C@@H]2O[C@H](CO)[C@@H](O)[C@H]2O)cc1[N+](=O)[O-] | 80 | Active | Active | 
